Data on 20 compounds can be found in ChEMBL document CHEMBL4184183, “Novel sulfenamides and sulfonamides based on pyridazinone and pyridazine scaffolds as CB1 receptor ligand antagonists” (Bioorg Med Chem, 2018).

Calls of active or inactive are those of the source. The rule behind the calls is not given here.

Series [1] deals with Mus musculus. Put plainly: Analgesic effect in mouse assessed as elevation in latency response at 1 mg/kg measured after 5 mins by hot plate test. It counts as functional, organism-based.
In series [2] the target is T1, Cannabinoid receptor 1 (Homo sapiens, UniProt P21554). Put plainly: Displacement of [3H]CP,55-940 from recombinant human CB1 receptor expressed in HEK293 EBNA cell membranes after 90 mins by microbeta scintillation counting method.
For series [3], the target named is T2, Cannabinoid receptor 2 (Homo sapiens, UniProt P34972). Briefly: Displacement of [3H]CP,55-940 from recombinant human CB2 receptor expressed in HEK293 EBNA cell membranes after 90 mins by microbeta scintillation counting method.
Series [4] deals with T1, Cannabinoid receptor 1. Put plainly: Displacement of [3H]CP,55-940 from recombinant human CB1 receptor expressed in HEK293 EBNA cell membranes at 40 uM after 90 mins by microbeta scintillation counting method relative to control. The essentials: (§1)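 Competition binding with [³H]-CP55,940 on human CB₁R or CB₂R transfected into HEK293 EBNA cells; each compound screened once at 40 µM for percent displacement of radioligand.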

In series [5] the target is T2, Cannabinoid receptor 2. Put plainly: Displacement of [3H]CP,55-940 from recombinant human CB2 receptor expressed in HEK293 EBNA cell membranes at 40 uM after 90 mins by microbeta scintillation counting method relative to control. The essentials: as §1
Series [6] deals with T1, Cannabinoid receptor 1. Briefly: Antagonist activity at human CB1 receptor expressed in CHO cell membranes assessed as reduction in GTPgammaS binding after 30 mins by microbeta counting method. It counts as functional, cell-based.
Series [7] has as its system Mus musculus. Put plainly: Reversal of delta9-THC-induced analgesic effect in mouse assessed as reduction in delta9-THC-induced elevation in latency response at 2.5 mg/kg measured after 5 mins by hot plate test. The class given is organism-based. Particulars: in vivo. The essentials: (§2)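 Hot-plate test in mice, read as latency to respond to the painful stimulus. Test agent at 2.5 mg/kg was given alone or with the cannabinoid agonist Δ9-THC at 5 mg/kg. […] 7-9 mice per group; means SEM; one-way ANOVA with Student-Newman-Keuls test.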

Series [8] has as its system Mus musculus. Put plainly: Analgesic effect in mouse assessed as elevation in latency response at 2.5 mg/kg measured after 5 mins by hot plate test. It counts as functional, organism-based. The essentials: as §2

T1 sequence (P21554 whole entry): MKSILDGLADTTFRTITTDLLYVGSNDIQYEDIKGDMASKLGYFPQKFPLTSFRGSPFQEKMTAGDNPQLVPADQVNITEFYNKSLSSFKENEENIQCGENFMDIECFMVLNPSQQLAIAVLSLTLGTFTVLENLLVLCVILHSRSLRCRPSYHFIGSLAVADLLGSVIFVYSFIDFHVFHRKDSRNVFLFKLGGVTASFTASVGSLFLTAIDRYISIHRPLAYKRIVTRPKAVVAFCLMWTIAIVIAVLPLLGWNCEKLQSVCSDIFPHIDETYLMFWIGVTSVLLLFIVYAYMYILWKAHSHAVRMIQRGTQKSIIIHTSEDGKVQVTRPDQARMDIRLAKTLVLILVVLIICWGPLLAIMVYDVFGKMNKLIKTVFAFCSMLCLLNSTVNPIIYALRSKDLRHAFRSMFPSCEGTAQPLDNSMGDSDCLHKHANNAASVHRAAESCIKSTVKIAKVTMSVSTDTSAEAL
T2 sequence (P34972 whole entry): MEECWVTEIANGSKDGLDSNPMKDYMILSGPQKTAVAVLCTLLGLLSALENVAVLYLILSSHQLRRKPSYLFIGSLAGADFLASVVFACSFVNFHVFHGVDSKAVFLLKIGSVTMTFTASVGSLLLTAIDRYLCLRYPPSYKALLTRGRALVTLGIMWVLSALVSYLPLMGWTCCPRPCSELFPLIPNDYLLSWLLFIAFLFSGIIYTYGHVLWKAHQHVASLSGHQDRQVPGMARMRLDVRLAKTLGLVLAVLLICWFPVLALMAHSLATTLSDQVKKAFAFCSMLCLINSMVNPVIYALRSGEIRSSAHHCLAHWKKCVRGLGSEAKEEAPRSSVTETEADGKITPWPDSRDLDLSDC

Take `Cc1c(C(=O)NN2CCCCC2)nn(-c2ccc(Cl)cc2Cl)c1-c1ccc(Cl)cc1`: the result with Mus musculus [1] was inactive.

Regarding `Cc1ccc(-c2cc(SNC3CC4CCC3(C)C4(C)C)nnc2-c2ccc(C)cc2)cc1` (centres undefined), the results for the Ki at Cannabinoid receptor 1 [2] (read-out: Ki) and on Cannabinoid receptor 2 [3] (read-out: Ki) were 44.6 nM and above 40000 nM, respectively. Also, the inhibition at Cannabinoid receptor 1 [4] was above 70%; on Cannabinoid receptor 2 [5], below 70%. The IC50 on Cannabinoid receptor 1 [6] worked out at 249 nM.

Consider `Cc1ccc(-c2cc(S(=O)(=O)NC3CCCC3)nnc2-c2ccc(C)cc2)cc1`, for which the Ki is 1460 nM at Cannabinoid receptor 1 [2] (read-out: Ki) and above 40000 nM on Cannabinoid receptor 2 [3] (read-out: Ki). In addition, the inhibition is above 70% on Cannabinoid receptor 1 [4] and below 70% on Cannabinoid receptor 2 [5].

`Cc1ccc(-c2cc(SNC3CCCCC3)nnc2-c2ccc(C)cc2)cc1`: the Ki result on Cannabinoid receptor 1 [2] and on Cannabinoid receptor 2 [3] was “Nd(Insoluble)” in each case.

With `Cc1ccc(-c2cc(S(=O)(=O)NC3CC4CCC3(C)C4(C)C)nnc2-c2ccc(C)cc2)cc1` (centres undefined), the Ki at Cannabinoid receptor 1 [2] (read-out: Ki) was 1290 nM; at Cannabinoid receptor 2 [3] (read-out: Ki) it was above 40000 nM. Further, the inhibition on Cannabinoid receptor 1 [4] is above 70%; on Cannabinoid receptor 2 [5], below 70%.

As to `Cc1ccc(-c2cc(S(=O)(=O)NC3CCCCCC3)nnc2-c2ccc(C)cc2)cc1`, the results for the Ki at Cannabinoid receptor 1 [2] (read-out: Ki) and on Cannabinoid receptor 2 [3] (read-out: Ki) were 800 nM and above 40000 nM, respectively. The inhibition on Cannabinoid receptor 1 [4] was above 70%; at Cannabinoid receptor 2 [5], below 70%.

For the compound `Cc1ccc(Cn2nc(-c3ccc(C)cc3)cc(S(=O)(=O)NC3CCCCCC3)c2=O)cc1`, the Ki was 1190 nM at Cannabinoid receptor 1 [2] (read-out: Ki) and 2550 nM at Cannabinoid receptor 2 [3] (read-out: Ki). Also, the figures for the inhibition at Cannabinoid receptor 1 [4] and on Cannabinoid receptor 2 [5] were above 70% and below 70%, respectively. Also, the Activity result in the series with Mus musculus [7] is on record as “Toxic”.

For `Cc1ccc(-c2cc(S(=O)(=O)NC3CC4CC(C3C)C4(C)C)nnc2-c2ccc(C)cc2)cc1` (centres undefined), the Ki was 73.2 nM at Cannabinoid receptor 1 [2] (read-out: Ki) and above 40000 nM on Cannabinoid receptor 2 [3] (read-out: Ki). Further, the inhibition on Cannabinoid receptor 1 [4] is above 70%; at Cannabinoid receptor 2 [5] it was below 70%. Besides, the IC50 on Cannabinoid receptor 1 [6] came out at 550 nM.

Turning to `Cc1ccc(-c2cc(SNC3C4(C)CCC(C4)C3(C)C)nnc2-c2ccc(C)cc2)cc1` (centres undefined), the Ki on Cannabinoid receptor 1 [2] (read-out: Ki) was 247 nM; at Cannabinoid receptor 2 [3] (read-out: Ki) it was above 40000 nM. Besides, the inhibition on Cannabinoid receptor 1 [4] is above 70%; at Cannabinoid receptor 2 [5] it was below 70%.

As to `Cc1ccc(-c2cc(SNCC34CC5CC(CC(C5)C3)C4)nnc2-c2ccc(C)cc2)cc1`, the Ki on Cannabinoid receptor 1 [2] (read-out: Ki) was 857 nM; on Cannabinoid receptor 2 [3] (read-out: Ki), above 40000 nM. In addition, the figures for the inhibition at Cannabinoid receptor 1 [4] and on Cannabinoid receptor 2 [5] were above 70% and below 70%, respectively.

As to `Cc1ccc(Cn2nc(-c3ccc(C)cc3)cc(SNC3CCCCCC3)c2=O)cc1`, the inhibition constant Ki on Cannabinoid receptor 1 [2] (read-out: Ki) and at Cannabinoid receptor 2 [3] (read-out: Ki) was above 40000 nM each time. Also, the inhibition entry on Cannabinoid receptor 1 [4] and on Cannabinoid receptor 2 [5] was “inactive” throughout.

For the compound `Cc1ccc(-c2cc(S(=O)(=O)NC3CC(C)CCC3C(C)C)nnc2-c2ccc(C)cc2)cc1` (centres undefined), the Ki on Cannabinoid receptor 1 [2] (read-out: Ki) is above 10000 nM; at Cannabinoid receptor 2 [3] (read-out: Ki), above 40000 nM. The results for the inhibition on Cannabinoid receptor 1 [4] and at Cannabinoid receptor 2 [5] were above 70% and below 70%, respectively.

Consider `Cc1ccc(-c2cc(SNC3CC(C)CCC3C(C)C)nnc2-c2ccc(C)cc2)cc1` (centres undefined), for which the Ki at Cannabinoid receptor 1 [2] (read-out: Ki) is 708 nM; at Cannabinoid receptor 2 [3] (read-out: Ki), above 40000 nM. For the same compound, the inhibition is above 70% at Cannabinoid receptor 1 [4] and below 70% at Cannabinoid receptor 2 [5].

`Cc1ccc(-c2cc(SNC3CCCC3)nnc2-c2ccc(C)cc2)cc1`: the Ki is 724 nM on Cannabinoid receptor 1 [2] (read-out: Ki) and above 40000 nM on Cannabinoid receptor 2 [3] (read-out: Ki). Also, the inhibition at Cannabinoid receptor 1 [4] is above 70%; at Cannabinoid receptor 2 [5] it was below 70%.

For `Cc1ccc(-c2cc(SNC3CC4CC(C3C)C4(C)C)nnc2-c2ccc(C)cc2)cc1` (centres undefined), the values for the Ki at Cannabinoid receptor 1 [2] (read-out: Ki) and on Cannabinoid receptor 2 [3] (read-out: Ki) were 75.5 nM and above 40000 nM, respectively. The inhibition on Cannabinoid receptor 1 [4] was above 70%; on Cannabinoid receptor 2 [5], below 70%. Moreover, at Cannabinoid receptor 1 [6], the IC50 turned out to be 182 nM. Further, in the series with Mus musculus [8], the result was inactive.

Consider `Cc1ccc(-c2cc(S(=O)(=O)NCC3CCC4CC3C4(C)C)nnc2-c2ccc(C)cc2)cc1` (centres undefined), for which the Ki is above 10000 nM at Cannabinoid receptor 1 [2] (read-out: Ki) and above 40000 nM on Cannabinoid receptor 2 [3] (read-out: Ki). The inhibition on Cannabinoid receptor 1 [4] is above 70%; on Cannabinoid receptor 2 [5] it was below 70%.

For `Cc1ccc(-c2cc(SNCCN3CCOCC3)nnc2-c2ccc(C)cc2)cc1`, the Ki on Cannabinoid receptor 2 [3] (read-out: Ki) is above 40000 nM. For the same compound, the inhibition on Cannabinoid receptor 1 [4] is above 70%; on Cannabinoid receptor 2 [5] it was below 70%.

Turning to `Cc1ccc(-c2cc(SNC3CCCCCC3)nnc2-c2ccc(C)cc2)cc1`, the Ki was 609 nM at Cannabinoid receptor 1 [2] (read-out: Ki) and above 40000 nM on Cannabinoid receptor 2 [3] (read-out: Ki). Also, the inhibition is above 70% at Cannabinoid receptor 1 [4] and below 70% on Cannabinoid receptor 2 [5].

As to `Cc1ccc(-c2cc(SNCC3CCC4CC3C4(C)C)nnc2-c2ccc(C)cc2)cc1` (centres undefined), the Ki is 1250 nM at Cannabinoid receptor 1 [2] (read-out: Ki) and above 40000 nM at Cannabinoid receptor 2 [3] (read-out: Ki). The inhibition on Cannabinoid receptor 1 [4] is above 70%; at Cannabinoid receptor 2 [5] it was below 70%.

Turning to `Cc1ccc(-c2cc(S(=O)(=O)NC3CCCCC3)nnc2-c2ccc(C)cc2)cc1`, the Ki on Cannabinoid receptor 1 [2] (read-out: Ki) was 3600 nM; on Cannabinoid receptor 2 [3] (read-out: Ki), above 40000 nM. Moreover, the inhibition on Cannabinoid receptor 1 [4] is above 70%; at Cannabinoid receptor 2 [5] it was below 70%.
